The target of assay [1] is Receptor-type tyrosine-protein phosphatase F (Homo sapiens, UniProt P10586). In words: Inhibitory activity against LAR protein tyrosine phosphatase. A digest of the protocol: (§1)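 Selectivity panel of nine phosphatases, each assayed with fluorescein diphosphate at the same concentration as in the PTP-1B assay (20 μM). IC50 values (μM) reported.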
Assay [2] addresses Tyrosine-protein phosphatase YopH (Yersinia enterocolitica, UniProt P15273). The assay is described as follows: Inhibitory activity against YOP protein tyrosine phosphatase. A digest of the protocol:
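Counter-screen against Yop phosphatase within a nine-phosphatase selectivity panel. Fluorescein diphosphate substrate at 20 μM, the same level as in the PTP-1B assay. Potency is reported as IC50 (μM).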

Assay [3] has as its target Serine/threonine-protein phosphatase PP1-gamma catalytic subunit (Homo sapiens, UniProt P36873). The assay is described as follows: Inhibitory activity against Protein phosphatase 1. The method, boiled down:
as §1

For assay [4], the target named is T1, M-phase inducer phosphatase 2 (Homo sapiens, UniProt P30305).
T1 sequence (P30305 whole entry): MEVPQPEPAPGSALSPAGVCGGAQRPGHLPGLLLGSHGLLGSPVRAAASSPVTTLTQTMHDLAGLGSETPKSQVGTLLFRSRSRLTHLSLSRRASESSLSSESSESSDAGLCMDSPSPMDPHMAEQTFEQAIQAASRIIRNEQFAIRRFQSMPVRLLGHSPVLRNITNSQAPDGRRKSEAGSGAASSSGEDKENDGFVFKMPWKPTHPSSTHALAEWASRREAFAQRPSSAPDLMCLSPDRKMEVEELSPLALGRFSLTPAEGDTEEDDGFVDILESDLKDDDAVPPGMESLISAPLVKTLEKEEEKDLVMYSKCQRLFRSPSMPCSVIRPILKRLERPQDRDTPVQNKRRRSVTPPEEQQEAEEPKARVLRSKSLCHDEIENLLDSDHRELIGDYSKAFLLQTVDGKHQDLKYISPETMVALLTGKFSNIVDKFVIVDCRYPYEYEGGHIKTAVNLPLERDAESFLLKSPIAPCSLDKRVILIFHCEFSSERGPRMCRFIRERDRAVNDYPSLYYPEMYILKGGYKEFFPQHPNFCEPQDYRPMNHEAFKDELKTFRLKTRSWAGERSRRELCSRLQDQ
In words: Inhibitory activity against cdc25B phosphatase. The method, boiled down: as §1

Assay [5] concerns the target Dual specificity protein phosphatase 3 (Homo sapiens, UniProt P51452). In words: Inhibitory activity against VH1-related phosphatase VHR. A digest of the protocol:
as §1

The nature of assay [6]: Inhibitory activity against protein phosphatase type 2A. The method, boiled down: as §1

SMILES strings stand for the structures.

The results in this text go back to ChEMBL document CHEMBL1149392, “PTP-1B inhibitors: cyclopenta[d][1,2]-oxazine derivatives” (Bioorg Med Chem Lett, 2006).

Sequence of Receptor-type tyrosine-protein phosphatase F (P10586 whole entry): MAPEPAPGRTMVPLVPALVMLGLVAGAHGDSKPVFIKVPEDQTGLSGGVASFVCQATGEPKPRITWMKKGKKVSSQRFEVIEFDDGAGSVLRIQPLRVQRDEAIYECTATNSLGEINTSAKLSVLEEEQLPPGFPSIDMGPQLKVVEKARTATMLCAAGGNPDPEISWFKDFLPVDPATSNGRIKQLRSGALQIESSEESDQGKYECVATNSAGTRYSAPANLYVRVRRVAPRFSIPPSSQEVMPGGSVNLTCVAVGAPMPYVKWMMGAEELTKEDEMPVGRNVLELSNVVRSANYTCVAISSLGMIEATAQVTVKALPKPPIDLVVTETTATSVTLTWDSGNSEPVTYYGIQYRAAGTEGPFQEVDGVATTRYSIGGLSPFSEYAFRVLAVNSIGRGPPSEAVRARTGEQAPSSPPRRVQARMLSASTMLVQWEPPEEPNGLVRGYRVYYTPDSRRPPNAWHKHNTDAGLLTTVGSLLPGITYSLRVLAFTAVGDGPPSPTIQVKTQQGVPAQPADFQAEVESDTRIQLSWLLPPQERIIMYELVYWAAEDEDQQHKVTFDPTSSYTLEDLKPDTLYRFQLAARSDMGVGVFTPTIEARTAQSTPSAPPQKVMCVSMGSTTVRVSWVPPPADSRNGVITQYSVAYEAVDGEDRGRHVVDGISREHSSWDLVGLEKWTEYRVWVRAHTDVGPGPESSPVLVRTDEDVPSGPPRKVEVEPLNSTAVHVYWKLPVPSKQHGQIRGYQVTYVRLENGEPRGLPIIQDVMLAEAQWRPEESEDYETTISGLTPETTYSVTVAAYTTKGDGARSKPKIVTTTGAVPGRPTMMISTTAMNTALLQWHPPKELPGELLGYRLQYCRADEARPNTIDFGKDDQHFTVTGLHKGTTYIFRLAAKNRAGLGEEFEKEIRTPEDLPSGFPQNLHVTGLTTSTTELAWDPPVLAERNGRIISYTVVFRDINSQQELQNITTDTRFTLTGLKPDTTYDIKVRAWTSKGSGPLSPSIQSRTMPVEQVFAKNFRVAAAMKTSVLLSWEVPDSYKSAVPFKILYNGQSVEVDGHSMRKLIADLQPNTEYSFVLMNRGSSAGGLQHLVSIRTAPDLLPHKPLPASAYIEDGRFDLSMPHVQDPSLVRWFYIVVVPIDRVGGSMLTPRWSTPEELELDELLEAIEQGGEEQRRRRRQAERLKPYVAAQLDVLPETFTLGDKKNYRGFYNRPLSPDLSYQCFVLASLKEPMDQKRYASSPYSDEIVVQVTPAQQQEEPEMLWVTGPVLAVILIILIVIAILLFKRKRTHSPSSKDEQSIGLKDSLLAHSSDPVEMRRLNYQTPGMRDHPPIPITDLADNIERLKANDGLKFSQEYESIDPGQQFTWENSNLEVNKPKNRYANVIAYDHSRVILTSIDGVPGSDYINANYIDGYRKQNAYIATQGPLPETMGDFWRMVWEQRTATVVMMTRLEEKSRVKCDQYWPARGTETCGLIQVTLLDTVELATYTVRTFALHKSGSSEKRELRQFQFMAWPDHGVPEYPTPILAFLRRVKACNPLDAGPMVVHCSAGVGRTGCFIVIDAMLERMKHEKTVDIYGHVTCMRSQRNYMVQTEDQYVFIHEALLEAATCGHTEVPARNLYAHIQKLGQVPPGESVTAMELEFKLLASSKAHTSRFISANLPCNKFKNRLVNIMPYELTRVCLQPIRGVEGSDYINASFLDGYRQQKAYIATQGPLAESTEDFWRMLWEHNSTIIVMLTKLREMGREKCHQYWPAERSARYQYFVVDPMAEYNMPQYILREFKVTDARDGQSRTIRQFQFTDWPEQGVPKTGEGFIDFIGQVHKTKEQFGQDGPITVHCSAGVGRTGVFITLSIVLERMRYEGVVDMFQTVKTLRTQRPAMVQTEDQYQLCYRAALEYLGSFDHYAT
Sequence of Serine/threonine-protein phosphatase PP1-gamma catalytic subunit (P36873 whole entry): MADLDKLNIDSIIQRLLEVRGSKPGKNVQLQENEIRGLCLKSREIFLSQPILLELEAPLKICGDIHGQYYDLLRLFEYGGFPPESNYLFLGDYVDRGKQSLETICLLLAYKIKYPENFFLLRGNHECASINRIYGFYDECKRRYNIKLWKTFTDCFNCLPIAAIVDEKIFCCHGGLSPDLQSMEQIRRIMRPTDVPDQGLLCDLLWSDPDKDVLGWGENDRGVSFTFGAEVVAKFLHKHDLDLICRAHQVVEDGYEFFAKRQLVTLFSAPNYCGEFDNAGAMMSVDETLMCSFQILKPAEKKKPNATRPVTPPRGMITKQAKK
Sequence of Tyrosine-protein phosphatase YopH (P15273 whole entry): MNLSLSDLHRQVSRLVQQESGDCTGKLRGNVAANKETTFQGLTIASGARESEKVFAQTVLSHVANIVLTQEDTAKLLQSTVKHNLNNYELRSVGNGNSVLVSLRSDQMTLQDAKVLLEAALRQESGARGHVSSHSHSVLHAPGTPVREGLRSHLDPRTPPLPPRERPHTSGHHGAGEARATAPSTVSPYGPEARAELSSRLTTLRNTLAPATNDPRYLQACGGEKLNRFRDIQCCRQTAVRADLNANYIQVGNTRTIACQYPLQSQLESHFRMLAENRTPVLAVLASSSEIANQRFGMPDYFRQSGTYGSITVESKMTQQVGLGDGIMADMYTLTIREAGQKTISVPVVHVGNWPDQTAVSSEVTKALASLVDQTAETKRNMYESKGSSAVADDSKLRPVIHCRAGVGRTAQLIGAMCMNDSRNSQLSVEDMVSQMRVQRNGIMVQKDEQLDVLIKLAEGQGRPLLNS
Sequence of Dual specificity protein phosphatase 3 (P51452 whole entry): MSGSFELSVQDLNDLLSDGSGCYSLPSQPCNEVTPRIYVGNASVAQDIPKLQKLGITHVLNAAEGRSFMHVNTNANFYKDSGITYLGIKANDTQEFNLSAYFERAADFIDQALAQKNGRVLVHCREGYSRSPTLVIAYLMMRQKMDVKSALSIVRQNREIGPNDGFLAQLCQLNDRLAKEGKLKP

The IC50 is the concentration that inhibits the measured activity by half. High values mean lower potency, low ones higher potency. For `CCCCCCCCCCCCCCc1ccc(C(=O)c2ccc3c(-c4ccc(OCC(=O)O)cc4)nocc2-3)cc1`, the IC50 in assay [1] is 0.69 µM; in assay [2], 0.55 µM; in assay [3] it was 0.22 µM; in assay [4], 0.12 µM.
With `COc1ccc(C(=O)c2ccc3c(-c4ccc(OCC(=O)O)cc4)nocc2-3)cc1`, the IC50 in assay [1] was 61.7 µM; in assay [5] it was 181 µM; in assay [2] it was 5.71 µM; in assay [3] it was 35.2 µM; in assay [6], above 10 µM; in assay [4] it was 16.1 µM.
In the case of `NCc1ccc(C(=O)c2ccc3c(-c4ccc(OCC(=O)O)cc4)nocc2-3)cc1`, the 50% inhibitory concentration (IC50) in assay [1] is above 10 µM; in assay [2], 1.19 µM; in assay [3] it was 1.3 µM; in assay [4], 10 µM.
